Test results published in ChEMBL document CHEMBL4765233, “From Lead to Drug Candidate: Optimization of 3-(Phenylethynyl)-1H-pyrazolo[3,4-d]pyrimidin-4-amine Derivatives as Agents for the Treatment of Triple Negative Breast Cancer” (J Med Chem, 2016).
Activity calls are given as the source filed them. The rule behind the calls is not given here.

Experiments:
MDA-MB-231 [1] = experiment: Antitumor activity against human MDA-MB-231 cells xenografted in SCID mouse assessed as tumor growth inhibition at 40 mg/kg, po qd for 21 days and measured every 3 days; format: functional; settings: dose 40.0 mg/kg/day, time 21.0 day
How it was run: (§1)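 SCID mice (5−6 weeks) injected subcutaneously with 100 μL of cells at 5 × 10^7/mL. At 150−200 mm3 mice randomized, 6 per group. Oral compounds given in water with 25% PEG400 plus 5% DMSO; paclitaxel given 10 mg/kg/week iv. Tumor volume a×b²/2 and body weight measured every 3 days. Inhibition rate (c−d)/c×100% against vehicle control.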

MDA-MB-231 [2] = experiment: Inhibition of colony formation in human MDA-MB-231 cells at 0.1 uM treated for 12 days by crystal violet staining based visual analysis; format: functional, cell-based; settings: time 12.0 day
How it was run: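 MDA-MB-231 cells seeded at 5000 per well in six-well plates and treated the next day, with drug-containing medium replaced every 4 days. After 12 days, colonies fixed with methanol and stained with crystal violet, then photographed.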

MDA-MB-231 [3] = experiment: Inhibition of MEK phosphorylation in human MDA-MB-231 cells at 0.03 to 0.3 uM incubated for 20 hrs by Western blot analysis; format: cell-based; settings: dose 0.03-0.3 µM
How it was run: (§2)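 MDA-MB-231 cells treated with a series of concentrations for 20 h at 37 °C. Cells washed with ice-cold saline and lysed in RIPA buffer with protease cocktail. Lysates cleared at 12000 rpm for 10 min at 4 °C and protein quantified by Bradford. Equal protein separated by SDS-PAGE, transferred to PVDF and probed with antibodies.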

MDA-MB-231 [4] = experiment: Antimigratory activity against human MDA-MB-231 cells assessed as inhibition of cell migration at 0.3 uM incubated for 20 hrs by wound healing assay; format: functional, cell-based
How it was run: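 MDA-MB-231 monolayer grown to confluence, scratched with a sterile pipet tip, rinsed with physiological saline, then given DMEM containing vehicle or compound. Wound imaged after 20 h to assess migration.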

MDA-MB-435 [5] = experiment: Antiproliferative activity against human MDA-MB-435 cells assessed as reduction in cell viability incubated for 72 hrs by MTT assay; format: functional, cell-based; settings: MDA-MB-435, 72 h
How it was run: (§3)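 MTT viability assay. ATCC cell lines were grown in designated medium with 10% FBS at 37 °C, 5% CO2. Cells seeded at 1500−30000 per well and incubated 24 h, then exposed to compound (0−10 μg/mL) for 72 h. MTT added for 2−4 h. Formazan dissolved in DMSO (adherent) or acidified SDS overnight (suspension), absorbance read at 570 nm. Triplicates; IC50 calculated.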

[6] = Toxicity in SCID mouse xenografted with MDA-MB-231 cells assessed as change in body weight at 40 mg/kg, po qd for 21 days and measured every 3 days; format: organism-based; settings: in vivo, 504 h, dose 40 mg/kg/day, time 21 day
How it was run: (§4)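 Exponential-phase cells washed and injected subcutaneously (5 × 10^6 cells in 100 μL) into 5–6-week SCID mice. At 150–200 mm3, mice randomised to groups of 6. Oral dosing daily in water with 25% PEG400 and 5% DMSO; paclitaxel 10 mg/kg weekly by tail vein. Body weight measured every 3 days and side effects checked daily.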

MDA-MB-231 [7] = experiment: Inhibition of ERK phosphorylation in human MDA-MB-231 cells at 0.03 to 0.3 uM incubated for 20 hrs by Western blot analysis; format: cell-based; settings: dose 0.03-0.3 µM; how it was run: as §2
HepG2 = experiment: Antiproliferative activity against human HepG2 cells assessed as reduction in cell viability incubated for 72 hrs by MTT assay; format: ADME, cell-based; settings: HepG2, 72 h
MDA-MB-231 [8] = experiment: Inhibition of Fra1 phosphorylation in human MDA-MB-231 cells at 0.03 to 0.3 uM incubated for 20 hrs by Western blot analysis; format: functional, cell-based; settings: dose 0.03-0.3 µM; how it was run: as §2
MDA-MB-231 [9] = experiment: Increase in cleaved caspase-3 level in human MDA-MB-231 cells at 0.03 to 0.3 uM incubated for 20 hrs by Western blot analysis; format: functional, cell-based; settings: dose 0.03-0.3 µM
How it was run: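 MDA-MB-231 cells given a concentration series for 20 h at 37 °C. Cells lysed in RIPA with protease cocktail, cleared at 12000 rpm, 4 °C. Protein quantified by Bradford, equal amounts run on SDS-PAGE, transferred to PVDF and immunoblotted.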

MDA-MB-231 [10] = experiment: Induction of apoptosis in human MDA-MB-231 cells assessed as early apoptotic cells at 0.1 uM incubated for 24 hrs by annexin V-FITC and propidium iodide staining based flow cytometry analysis (reference value: 2 %); format: functional
MDA-MB-231 [11] = experiment: Induction of apoptosis in human MDA-MB-231 cells assessed as necrotic cells at 0.1 uM incubated for 24 hrs by annexin V-FITC and propidium iodide staining based flow cytometry analysis (reference value: 0.2 %); format: functional
MDA-MB-231 [12] = experiment: Induction of apoptosis in human MDA-MB-231 cells assessed as live cells at 0.1 uM incubated for 24 hrs by annexin V-FITC and propidium iodide staining based flow cytometry analysis (reference value: 96.95 %); format: functional
MDA-MB-231 [13] = experiment: Antiproliferative activity against human MDA-MB-231 cells assessed as reduction in cell viability incubated for 72 hrs by MTT assay; format: functional, cell-based; settings: MDA-MB-231, 72 h; how it was run: as §3
MDA-MB-435 [14] = experiment: Antitumor activity against human MDA-MB-435 cells xenografted in SCID mouse assessed as tumor growth inhibition at 40 mg/kg, po QD for 21 days and measured every 3 days; format: functional; settings: dose 40.0 mg/kg/day, time 21.0 day; how it was run: as §1
MDA-MB-231 [15] = experiment: Induction of apoptosis in human MDA-MB-231 cells assessed as late apoptotic cells at 0.1 uM incubated for 24 hrs by annexin V-FITC and propidium iodide staining based flow cytometry analysis (reference value: 0.85 %); format: functional
MDA-MB-231 [16] = experiment: Inhibition of Fra1 expression in human MDA-MB-231 cells at 0.03 to 0.3 uM incubated for 20 hrs by Western blot analysis; format: functional, cell-based; settings: dose 0.03-0.3 µM; how it was run: as §2
[17] = Toxicity against SCID mouse xenografted with human MDA-MB-231 cells assessed as change in body weight at 10 mg/kg, iv administered weekly for 21 days and measured every 3 days; format: organism-based; settings: in vivo, 504 h, time 21 day; how it was run: as §4
[18] = system: MDA-MB-435 (Homo sapiens); experiment: Antitumor activity against human MDA-MB-435 cells xenografted in SCID mouse assessed as tumor growth inhibition at 10 mg/kg, iv administered weekly for 21 days and measured every 3 days; settings: time 21.0 day
MDA-MB-231 [19] = experiment: Antitumor activity against human MDA-MB-231 cells xenografted in SCID mouse assessed as tumor growth inhibition at 10 mg/kg, iv administered weekly for 21 days and measured every 3 days; format: functional, organism-based; settings: time 21.0 day; how it was run: as §1
[20] = Toxicity against SCID mouse xenografted with human MDA-MB-435 cells assessed as change in body weight at 10 mg/kg, iv administered weekly for 21 days and measured every 3 days; format: organism-based; settings: in vivo, 504 h, time 21 day; how it was run: as §4

With `Cc1nc(Nc2ncc(C(=O)Nc3c(C)cccc3Cl)s2)cc(N2CCN(CCO)CC2)n1.O` [DASATINIB] the Activity (MDA-MB-231 [1]) was “Active”, the inhibition (MDA-MB-231 [2]) was “Active” and the inhibition (MDA-MB-231 [3]) was “Active”. For the same compound, the Activity (MDA-MB-231 [4]) was “Active”, the IC50 (MDA-MB-435 [5]) was 5.15 µM and the Activity [6] was “Non-Toxic”. The inhibition (MDA-MB-231 [7]) was “Active”, the IC50 (HepG2) was 7.5 µM and the inhibition (MDA-MB-231 [8]) was “Active”. The Activity (MDA-MB-231 [9]) was “Active”, the Activity (MDA-MB-231 [10]) was 4.24% and the Activity (MDA-MB-231 [11]) was 0.34%. For the same compound, the Activity (MDA-MB-231 [12]) was 92.97%, the IC50 (MDA-MB-231 [13]) was 0.112 µM and the inhibition (MDA-MB-435 [14]) was “Active”. For the same compound, the Activity (MDA-MB-231 [15]) was 2.45% and the inhibition (MDA-MB-231 [16]) was “Active”.

In the case of `CC(=O)O[C@H]1C(=O)[C@@]2(C)[C@H]([C@H](OC(=O)c3ccccc3)[C@]3(O)C[C@H](OC(=O)[C@H](O)[C@@H](NC(=O)c4ccccc4)c4ccccc4)C(C)=C1C3(C)C)[C@]1(OC(C)=O)CO[C@@H]1C[C@@H]2O` [PACLITAXEL], the Activity [17] is reported as “Non-Toxic”, the Activity [18] is reported as “Active” and the Activity (MDA-MB-231 [19]) is reported as “Active”. The Activity [20] was “Non-Toxic”.
